The source made the active and inactive calls. The calls are words filed in the database; no cut-off is given here.
These molecules were tested on Vesicular stomatitis virus (assay: Antiviral activity against pseudotype VSV harbouring glycoprotein infected human 293T/ACE2 cells assessed as inhibition of viral infection measured after 48 hrs by luciferase reporter gene assay).
Type: functional, organism-based
Outline: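 293T-ACE2 cells (20,000/well) were seeded and treated 24 h later with graded compound concentrations mixed with pseudovirus supernatant, then incubated 48 h. The HIV-based pseudovirus (pNL4-3.Luc.R-E-) carried SARS-CoV-2 S or VSV-G and was made by co-transfecting HEK293T cells; supernatant was harvested at 48 h and filtered (0.45 µm). Read-out was luciferase activity in cell lysates. Sal-C was the positive control.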
C[C@@H]1O[C@@H](O[C@H]2[C@H](O[C@H]3CC[C@]4(C)[C@H]5CC=C6[C@@H]7CC(C)(C)CC[C@]7(C(=O)NCc7cccs7)CC[C@@]6(C)[C@]5(C)CC[C@H]4C3(C)C)O[C@H](CO)[C@@H](O[C@@H]3O[C@@H](C)[C@H](O)[C@@H](O)[C@H]3O)[C@@H]2O)[C@H](O)[C@H](O)[C@H]1O was tested, and the inhibition was “inactive”. With C[C@@H]1O[C@@H](O[C@H]2[C@H](O[C@H]3CC[C@]4(C)[C@H]5CC=C6[C@@H]7CC(C)(C)CC[C@]7(C(=O)NCc7ccccc7)CC[C@@]6(C)[C@]5(C)CC[C@H]4C3(C)C)O[C@H](CO)[C@@H](O[C@@H]3O[C@@H](C)[C@H](O)[C@@H](O)[C@H]3O)[C@@H]2O)[C@H](O)[C@H](O)[C@H]1O the inhibition was “inactive”. COc1ccccc1NC(=O)[C@]12CCC(C)(C)C[C@H]1C1=CC[C@@H]3[C@@]4(C)CC[C@H](O[C@@H]5O[C@H](CO)[C@@H](O[C@@H]6O[C@@H](C)[C@H](O)[C@@H](O)[C@H]6O)[C@H](O)[C@H]5O[C@@H]5O[C@@H](C)[C@H](O)[C@@H](O)[C@H]5O)C(C)(C)[C@@H]4CC[C@@]3(C)[C@]1(C)CC2 was tested, and the inhibition was “inactive”. C[C@@H]1O[C@@H](O[C@H]2[C@H](O[C@H]3CC[C@]4(C)[C@H]5CC=C6[C@@H]7CC(C)(C)CC[C@]7(C(=O)NCc7ccccc7F)CC[C@@]6(C)[C@]5(C)CC[C@H]4C3(C)C)O[C@H](CO)[C@@H](O[C@@H]3O[C@@H](C)[C@H](O)[C@@H](O)[C@H]3O)[C@@H]2O)[C@H](O)[C@H](O)[C@H]1O was tested, and the inhibition was “inactive”.
